pIC50, pKi: −log10 of the molar value. Active and inactive are the calls of the source. No cut-off for these calls is given here.
Tests used:
[1] = system: Plasmodium falciparum; experiment: Antimalarial activity against Plasmodium falciparum 3D7; type: functional, organism-based
[2] = Cytotoxicity against human OCI-AML1 cells; type: functional, cell-based
[3] = system: CHO; experiment: Cytotoxicity against CHO cells; type: cell-based; conditions: Cricetulus griseus
[4] = target: Orotidine 5'-phosphate decarboxylase (Methanobacterium thermoautotrophicum) (UniProt O26232); experiment: Covalent binding affinity to Methanobacterium thermoautotrophicum 5'-monophosphate decarboxylase by mass spectroscopy analysis; conditions: Methanothermobacter thermautotrophicus
Sequence of Orotidine 5'-phosphate decarboxylase (Methanobacterium thermoautotrophicum) (O26232 whole entry, looked up): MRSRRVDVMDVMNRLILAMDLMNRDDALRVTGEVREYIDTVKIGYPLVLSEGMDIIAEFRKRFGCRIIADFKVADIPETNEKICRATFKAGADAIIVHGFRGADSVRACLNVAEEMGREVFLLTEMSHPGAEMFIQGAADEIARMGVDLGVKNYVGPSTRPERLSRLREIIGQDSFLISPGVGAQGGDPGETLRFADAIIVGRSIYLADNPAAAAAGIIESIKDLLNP
How it was run: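 Mt ODCase incubated overnight at room temperature with inhibitor (25 mM, in the dark; or 388 mM with 200 μM enzyme) in 50 mM Tris pH 7.5, 20 mM DTT, 40 mM NaCl. Enzyme mass measured by mass spectrometry against an inhibitor-free control; covalent adduct taken from a mass increase over native enzyme.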

[5] = target: Orotidine 5'-phosphate decarboxylase (Methanobacterium thermoautotrophicum, UniProt O26232); experiment: Irreversible inhibition of Methanobacterium thermoautotrophicum 5'-monophosphate decarboxylase
Sequence of Orotidine 5'-phosphate decarboxylase (O26232 whole entry): as the sequence (O26232 whole entry, looked up) above

pIC50 [1] | pKi [5] | SMILES | pIC50 [2] | pIC50 [3] | Activity [4]
< 2.22 | – | O=c1cc(I)n([C@@H]2O[C@H](CO)[C@@H](O)[C@H]2F)c(=O)[nH]1 | < 4.30 | 2.87 | –
< 2.70 | – | NC(=O)c1cc(=O)[nH]c(=O)n1[C@@H]1O[C@H](CO)[C@@H](O)[C@H]1F | < 4.30 | < 3.00 | –
< 3.00 | – | N#Cc1cc(=O)[nH]c(=O)n1[C@@H]1O[C@H](CO)[C@@H](O)[C@H]1F | < 4.30 | < 3.22 | –

Further lines, the molecule ahead of its results:

SMILES | pIC50 [1] | pKi [5] | pIC50 [2] | pIC50 [3] | Activity [4]
N#Cc1cn([C@@H]2O[C@H](CO)[C@@H](O)[C@H]2F)c(=O)[nH]c1=O | 2.96 | – | < 4.30 | < 3.00 | –
O=c1cc(I)n([C@@H]2O[C@H](CP(=O)(O)O)[C@@H](O)[C@H]2F)c(=O)[nH]1 | – | – | – | – | Active
[N-]=[N+]=Nc1cc(=O)[nH]c(=O)n1[C@@H]1O[C@H](CO)[C@@H](O)[C@H]1F | < 3.00 | – | < 4.30 | < 2.70 | –
[N-]=[N+]=Nc1cc(=O)[nH]c(=O)n1[C@@H]1O[C@H](COP(=O)(O)O)[C@@H](O)[C@H]1F | – | 2.92 | – | – | Active
